According to ChEMBL document CHEMBL1124898, “Novel agents effective against solid tumors: the diarylsulfonylureas. Synthesis, activities, and analysis of quantitative structure-activity relationships” (J Med Chem, 1990):
Converted amounts (≈) assume the structure as drawn.

Columns and labels:
[1] = Antitumor activity in vivo against the 6C3HED lymphosarcoma, dosed for 8 days at 300 mg/kg; settings: Mus musculus, 192 h
CCRF-CEM = assay: Concentration required to inhibit growth of CCRF-CEM cells in culture for 72 hr to 50% of control growth; format: functional, cell-based; settings: Homo sapiens
[2] = Antitumor activity in vivo against the 6C3HED lymphosarcoma dosed for 10 days at 300 mg/kg (ip dosing daily for 8 days); format: functional; settings: Mus musculus, route intraperitoneal
In short: (§1)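 Tumor fragments (about 1–2 mm) implanted sc via trochar into a subaxillary site of syngeneic mice (C3H, C57BL/6, Balb/C or DBA/2) or Holtz rats. Groups were 7–10 randomized animals. Compound was suspended in 2.5% Emulphor in 0.9% saline and given orally by gavage or ip, usually from the day after implantation. Tumor volume versus untreated controls was measured one day after the final dose and reported as % inhibition. Scoring bands: +++ 95–100%, ++ 80–94%.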

C3H = assay: Antitumor activity in vivo expressed as percent of inhibition in C3H-mammary adenocarcinoma cell line; format: functional, Mus musculus
In short: as §1

[3] = Antitumor activity in vivo against the 6C3HED lymphosarcoma dosed for 8 days at 200 mg/kg; settings: Mus musculus, 192 h
P388 = assay: Antitumor activity in vivo and the activity was determined as percent increase in life span determined against P388-lymphocytic leukemia tumor cell lines; format: functional, Mus musculus
In short: (§2)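 The ascites tumor inoculum of 1 × 10^6 cells was given ip to DBA/2 mice, and treatment started the next day. Compound was suspended in 2.5% Emulphor in 0.9% saline. Groups had 7–10 animals. %ILS = (MDD treated − MDD control)/MDD control × 100. Deaths before the control median day of death were counted as toxic. Values are optimal from at least two experiments.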

[4] = Tested on 6C3HED lymphosarcoma and percent inhibition was determined at 200 mg/kg dosage administered for 8 days intraperitoneally; format: functional; settings: Mus musculus, po, 192 h, in the assay text read “orally” for “intraperitoneally”
In short: as §1

[5] = Tested on 6C3HED lymphosarcoma and percent inhibition was determined at 200 mg/kg dosage administered for 10 days intraperitoneally; format: functional; settings: Mus musculus, ip, 240 h, route intraperitoneal
In short: as §1

YOSHIDA = assay: Antitumor activity in vivo expressed as percent of inhibition in Yoshida-sarcoma (rat) cell line; format: functional
In short: as §1

[6] = Tested on CA-755 mammary adenocarcinoma and percent inhibition was determined at 150 mg/kg dosage administered for 10 days intraperitoneally.; format: functional; settings: Mus musculus, CA-755, po, 240 h; in the assay text read “orally” for “intraperitoneally”
In short: as §1

B16 [7] = assay: Antitumor activity in vivo and the activity was determined as percent increase in life span determined against B-16-melanoma (ascites) cell lines; format: functional, Mus musculus
In short: as §2

M-5 (Mus musculus) = assay: Antitumor activity in vivo expressed as percent of inhibition in M-5-ovarian carcinoma cell line
B16 [8] = assay: Antitumor activity in vivo expressed as percent of inhibition in B-16-melanoma (solid) cell line; format: functional, Mus musculus
In short: as §1

[9] = Tested on X-5563 multiple myeloma and percent inhibition was determined at 150 mg/kg dosage administered for 10 days intraperitoneally.; format: functional; settings: Mus musculus, X5563, po, 240 h; in the assay text read “orally” for “intraperitoneally”
In short: as §1

[10] = test system: Lewis lung carcinoma cell line; assay: Antitumor activity in vivo expressed as percent of inhibition in Lewis-lung carcinoma cell line; format: functional, Mus musculus
In short: as §1

[11] = Tested on 6 C3 HED lymphosarcoma and number of drug related deaths/total animals in treatment group was determined at 50 mg/kg dosage administered for 8 days perorally; 3/10; format: ADME, organism-based; parameters: dose 50 mg/kg, route oral; settings: mouse, in vivo, po, 192 h
[12] = Tested on CA-755 mammary adenocarcinoma and percent inhibition was determined at 100 mg/kg dosage administered for 10 days intraperitoneally.; format: functional; settings: Mus musculus, CA-755, ip, 240 h, route intraperitoneal
In short: as §1

[13] = Tested on X-5563 multiple myeloma and number of drug related deaths/total animals in treatment group was determined at 150 mg/kg dosage administered for 10 days orally; 3/10; settings: mouse, in vivo, po, 240 h
[14] = Tested on X-5563 multiple myeloma and percent inhibition was determined at 100 mg/kg dosage administered for 10 days intraperitoneally.; format: functional; settings: Mus musculus, X5563, ip, 240 h, route intraperitoneal
In short: as §1

[15] = Tested on 6 C3 HED lymphosarcoma and number of drug related deaths/total animals in treatment group was determined at 100 mg/kg dosage administered for 8 days intraperitoneally; 0/10; format: ADME, organism-based; parameters: dose 100 mg/kg, route intraperitoneal; settings: mouse, in vivo, ip, 192 h
Colon 26 = assay: Antitumor activity in vivo expressed as percent of inhibition in C-26-colon carcinoma cell line; format: functional, Mus musculus
In short: as §1

[16] = Tested on 6C3HED lymphosarcoma and percent inhibition was determined at 100 mg/kg dosage administered for 8 days intraperitoneally; format: functional; settings: Mus musculus, ip, 192 h, route intraperitoneal
In short: as §1

[17] = Tested on CA-755 mammary adenocarcinoma and percent inhibition was determined at 50 mg/kg dosage administered for 10 days intraperitoneally.; format: functional; settings: Mus musculus, CA-755, ip, 240 h, route intraperitoneal
In short: as §1

[18] = Tested on 6 C3 HED lymphosarcoma and number of drug related deaths/total animals in treatment group was determined at 200 mg/kg dosage administered for 10 days intraperitoneally; 1/10; format: ADME, organism-based; parameters: dose 200 mg/kg, route intraperitoneal; settings: mouse, in vivo, ip, 240 h
[19] = Tested on X-5563 multiple myeloma and number of drug related deaths/total animals in treatment group was determined at 100 mg/kg dosage administered for 10 days intraperitoneally; 1/7; format: ADME, organism-based; parameters: dose 100 mg/kg, route intraperitoneal; settings: mouse, in vivo, ip, 240 h
P1534J = assay: Antitumor activity in vivo expressed as percent of inhibition in P1534J-lymphatic leukemia cell line; format: functional, Mus musculus
CA-755 = assay: Antitumor activity in vivo expressed as percent of inhibition in CA-755-mammary adenocarcinoma tumor cell line; format: functional, Mus musculus
In short: as §1

[20] = Tested on 6C3HED lymphosarcoma and percent inhibition was determined at 50 mg/kg dosage administered for 8 days intraperitoneally; format: functional; settings: Mus musculus, po, 192 h, in the assay text read “orally” for “intraperitoneally”
In short: as §1

L1210 = assay: Antitumor activity in vivo and the activity was determined as percent increase in life span determined against L1210V-lymphocytic leukemia tumor cell lines; format: functional, Mus musculus
In short: as §2

X5563 = assay: Antitumor activity in vivo expressed as percent of inhibition in X5563-plasma cell myeloma cell line; format: functional, Mus musculus
In short: as §1

6C3HED = assay: Antitumor activity in vivo expressed as percent of inhibition in 6C3HED-lymphosarcoma tumor cell line; format: functional, Mus musculus
In short: as §1

[21] = Tested on 6 C3 HED lymphosarcoma and number of drug related deaths/total animals in treatment group was determined at 200 mg/kg dosage administered for 8 days perorally; 1/10; format: ADME, organism-based; parameters: dose 200 mg/kg, route oral; settings: mouse, in vivo, po, 192 h
[22] = Antitumor activity in vivo against the 6C3HED lymphosarcoma dosed for 10 days at 275 mg/kg; format: functional; settings: Mus musculus, 192 h, in the assay text read “8 days” for “10 days”
In short: as §1

[23] = Antitumor activity in vivo against the 6C3HED lymphosarcoma dosed for 10 days at 225 mg/kg; format: functional; settings: Mus musculus, 192 h, in the assay text read “8 days” for “10 days”
In short: as §1

[24] = Antitumor activity in vivo against the 6C3HED lymphosarcoma dosed for 10 days at 270 mg/kg; format: functional; settings: Mus musculus, 192 h, in the assay text read “8 days” for “10 days”
In short: as §1

[25] = Antitumor activity in vivo against the 6C3HED lymphosarcoma dosed for 10 days at 300 mg/kg (intraperitoneal dosing for 8 days); format: functional; settings: Mus musculus, ip
In short: as §1

[26] = Antitumor activity in vivo against the 6C3HED lymphosarcoma dosed for 10 days at 1600 mg/kg (intraperitoneal dosing for 8 days); format: functional; settings: Mus musculus, ip
In short: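 Solid tumor fragments of about 1–2 mm were implanted sc by trochar into the subaxillary site of syngeneic mice. Treatment began the day after implantation. Compound was suspended in 2.5% Emulphor in 0.9% saline and given ip. Groups had 7–10 randomized animals. Percent inhibition of growth was scored from tumor volume versus controls one day after the final dose.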

[27] = Antitumor activity in vivo against the 6C3HED lymphosarcoma dosed for 10 days at 600 mg/kg; format: functional; settings: Mus musculus, 192 h, in the assay text read “dosed for 8 days” for “dosed for 10 days”
In short: as §1

For `Cc1ccc(S(=O)(=O)/N=C(\S)Nc2ccc(Cl)cc2)cc1`, the inhibition in vivo at 300 mg/kg [1] was 35%, the IC50 (CCRF-CEM) was 12.9 µg/mL (≈ 37.8 µM) and the inhibition in vivo at 300 mg/kg [2] was 45%.
`Cc1ccc(S(=O)(=O)NC(=O)Nc2ccc(C(F)(F)F)cc2)cc1` gave an Inhibition (C3H) of 94%, an inhibition in vivo at 200 mg/kg [3] of 100% and an Increase in life-span (P388) of under 50%. For the same compound, the inhibition in vivo at 200 mg/kg [4] was 100%, the inhibition in vivo at 200 mg/kg [5] was 49% and the Inhibition (YOSHIDA) was 94%. For the same compound, the inhibition in vivo at 150 mg/kg [6] was 94%, the Increase in life-span (B16 [7]) was under 50% and the IC50 (CCRF-CEM) was 5.3 µg/mL (≈ 14.8 µM). For the same compound, the Inhibition (M-5 (Mus musculus)) was 94%, the Inhibition (B16 [8]) was under 60% and the inhibition in vivo at 150 mg/kg [9] was 77%. The Inhibition [10] was 79%, the Toxic/total [11] was 3 and the inhibition in vivo at 100 mg/kg [12] was 13%. For the same compound, the Toxic/total [13] was 3, the inhibition in vivo at 100 mg/kg [14] was 64% and the Toxic/total [15] was 0. For the same compound, the Inhibition (Colon 26) was 94%, the inhibition in vivo at 100 mg/kg [16] was 81% and the inhibition in vivo at 50 mg/kg [17] was 87%. For the same compound, the Toxic/total [18] was 1, the Toxic/total [19] was 1 and the Inhibition (P1534J) was 100%. The Inhibition (CA-755) was 94%, the inhibition in vivo at 50 mg/kg [20] was 84% and the Increase in life-span (L1210) was under 50%. For the same compound, the Inhibition (X5563) was 79%, the Inhibition (6C3HED) was 100% and the Toxic/total [21] was 1.
`Cc1ccc(S(=O)(=O)NC(=O)Nc2ccccc2)cc1` showed an IC50 (CCRF-CEM) of over 20 µg/mL and an inhibition in vivo at 275 mg/kg [22] of 44%.
`O=C(Nc1ccccc1)NS(=O)(=O)c1ccccc1` showed an IC50 (CCRF-CEM) of over 20 µg/mL and an inhibition in vivo at 225 mg/kg [23] of 35%.
For `O=C(Nc1cccc(C(F)(F)F)c1)NS(=O)(=O)c1ccc([N+](=O)[O-])cc1`, the inhibition in vivo at 270 mg/kg [24] was 20% and the IC50 (CCRF-CEM) was over 20 µg/mL.
For `O=C(NC(=O)c1ccccc1)Nc1ccc(Cl)cc1`, the inhibition in vivo at 300 mg/kg [25] was 0%, the inhibition in vivo at 300 mg/kg [1] was 7% and the IC50 (CCRF-CEM) was over 20 µg/mL.
For `O=C(NC(=O)c1c(F)cccc1F)Nc1ccc(Cl)cc1` [DIFLUBENZURON], the inhibition in vivo at 1600 mg/kg [26] was 33%, the inhibition in vivo at 300 mg/kg [1] was 6% and the IC50 (CCRF-CEM) was over 20 µg/mL.
`CCCCNC(=O)NS(=O)(=O)c1ccc(C)cc1` [TOLBUTAMIDE] showed an inhibition in vivo at 600 mg/kg [27] of 45%.
